# From article PMC10900806 (Asian Journal of Pharmaceutical Sciences, 2024)
# “Also recorded” adds a separate entry of the source.
# Legend:
# Assay type in all cases: cell-based
# B16-F10 cells [1] = conditions: 5 µM, 1 h
# B16-F10 cells [2] = experiment: Cell cycle assay; conditions: CPT 5 µM, AAM analogs 5 µM, conjugates 5 µM, 1 h at pH 5.5, then 24 h, n = 3
# caspase-3 = experiment: Caspase-3 activity assay; conditions: B16-F10 cells, 24 h treatment, Caspase-3 assay kit
# Outline: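 B16-F10 cells were seeded at 5 × 10^5 per well and cultured overnight. They were then exposed to test peptides for 24 h, and caspase-3 activity was measured with a commercial caspase-3 activity kit.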
# B16-F10 cells [3] = experiment: Endosomal escape, co-localization with LysoTracker Red; conditions: 5 µM, pH 5.5, 15 min then further 15, 30 and 60 min, ImageJ
# Outline: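 Cells were exposed to a FAM-labelled test peptide (5 µM) at pH 5.5 for 15 min, taken as 0 min, then incubated a further 15, 30 or 60 min. Medium was removed and lysosomes were stained with LysoTracker Red (100 nM, 30 min). After confocal imaging, co-localisation was quantified as Pearson's correlation coefficient (R).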
# erythrocyte suspension = experiment: Hemolysis assay; conditions: 10% (v/v) mouse erythrocytes in PBS, 1 h, 37 °C, absorbance at 450 nm
# Outline: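 Heparinised whole mouse blood was centrifuged at 1,000 × g for 15 min. The pellet was washed three times with PBS and resuspended to 10% (v/v) in PBS. Suspension was mixed with test compounds for 1 h at 37 °C, then centrifuged, and supernatant absorbance was read at 450 nm. PBS defined 0% and 0.1% Triton X-100 defined 100% hemolysis.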
# B16-F10 cells [4] = experiment: LDH release assay; conditions: 1 h, pH 7.4 or 5.5, CytoTox-ONE kit, n = 3
# B16-F10 cells [5] = experiment: PI uptake assay; conditions: 10 µM
# Outline: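 B16-F10 cells (6 × 10^4) were seeded in glass-bottomed dishes and cultured overnight. End point: 1 h exposure to 10 µM test agent at pH 5.5 or 7.4, then fresh DMEM with PI (1 µg/ml) for 10 min before confocal imaging. Kinetics: 10 µM agent was added to DMEM containing PI (1 µg/ml) at pH 5.5, with images taken every 1 min for 30 min.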
# B16-F10 cells [6] = experiment: Short-term cytotoxicity, MTT, 1 h; conditions: 1 h incubation, serum-free medium, different pH values, n = 3
# Outline: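 B16-F10 cells were seeded at 1 × 10^4 per well and cultured overnight. They were incubated 1 h with test compounds at different pH values, and viability was assessed by MTT. Membrane-lytic reference peptides served as positive controls. Data are from three independent experiments, given as mean ± SD.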
molecule,measurement,setting,value
"CC[C@@]1(O)C(=O)OCc2c1cc1n(c2=O)Cc2cc3ccccc3nc2-1 [CPT, camptothecin]","cellular uptake of CPT and peptide-CPT conjugates (blue fluorescence, confocal)","B16-F10 cells [1]; pH 7.4 or 5.5, near UV excitation",distinction of fluorescence intensity between pH 7.4 and pH 5.5 was not obvious
same,cell cycle distribution,B16-F10 cells [2],significantly increased the cell proportion in the G2/M phase and decreased the cell proportion in the G0/G1 and S phases
same,caspase-3 activation,caspase-3,significantly activated caspase-3
GIGAVLHVLTTGLPALISWIHHHHQC(FAM)-NH2 [FAM-AAM-1],"cellular uptake of FAM-labeled peptides, confocal microscopy","B16-F10 cells [1]; serum-free medium, pH 7.4 or 5.5",higher cellular uptake in B16-F10 cells at pH 5.5 than that at pH 7.4
same,Pearson's correlation coefficients (r) between FAM-AAM-1 and LysoTracker Red,B16-F10 cells [3],r-values became gradually low over time
melittin,hemolytic activity,erythrocyte suspension,extreme hemolytic activity
same,LDH release (membrane-lytic activity),B16-F10 cells [4],strong release of LDH at both pH 7.4 and 5.5
same,"PI uptake (PI-positive cells, membrane-disruptive activity)","B16-F10 cells [5]; 1 h, pH 7.4 and 5.5, PI 1 µg/ml, confocal",showed no obvious difference
same,membrane-lytic behavior in time-lapse images,"B16-F10 cells [5]; pH 5.5, PI 1 µg/ml, images every 1 min for 30 min","developed necrosis, including rounding, blebbing, swelling, and bursting"
same,short-term cytotoxicity against B16-F10 cells,B16-F10 cells [6],"high cytotoxicity to B16-F10 cells, even at 1.25 µM; also recorded: no obvious pH dependence"
